Laboratory results: ChEMBL document CHEMBL4138104, “Indole carboxylic acid esters of melampomagnolide B are potent anticancer agents against both hematological and solid tumor cells” (Eur J Med Chem, 2017)
Active and inactive are the calls of the source. No cut-off for these calls is given here.

Columns and labels:
MDA-MB-468 = assay: Growth inhibition of human MDA-MB-468 cells incubated for 48 hrs by sulforhodamine B assay; type: functional; conditions: MDA-MB-468, 48 h
Outline: (§1)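 NCI-60 screen. Compounds were dosed at five concentrations spanning 10^-4 to 10^-8 M for 48 h at 37 °C. Cells were TCA-fixed, stained with 0.4% SRB and read at 515 nm against time-zero and vehicle controls. GI50 is the concentration giving a 50% reduction in net protein increase.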

CAKI-1 = assay: Growth inhibition of human Caki1 cells incubated for 48 hrs by sulforhodamine B assay; type: functional; conditions: CAKI-1, 48 h; outline: as §1
SK-MEL-5 = assay: Growth inhibition of human SK-MEL-5 cells incubated for 48 hrs by sulforhodamine B assay; type: functional; conditions: SK-MEL-5, 48 h; outline: as §1
[1] = Solubility of the compound in water; type: physicochemical; conditions: buffer
SK-MEL-2 = assay: Growth inhibition of human SK-MEL-2 cells incubated for 48 hrs by sulforhodamine B assay; type: functional; conditions: SK-MEL-2, 48 h; outline: as §1
PC-3 = assay: Growth inhibition of human PC3 cells incubated for 48 hrs by sulforhodamine B assay; type: functional; conditions: PC-3, 48 h; outline: as §1
TK-10 = assay: Growth inhibition of human TK10 cells incubated for 48 hrs by sulforhodamine B assay; type: functional; conditions: TK-10, 48 h
Outline: (§2)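 NCI-60 screen run at NCI. Cells grown in RPMI medium with 5% FBS and 2 mM L-glutamine, plated at 5,000–40,000 cells/well, and preincubated 24 h at 37 °C. Time-zero plates were TCA-fixed. Compounds came from DMSO stocks and were tested at five concentrations from 10^-4 to 10^-8 M for 48 h. Cells were then TCA-fixed, stained with 0.4% SRB, and OD read at 515 nm. GI50 is the concentration giving a 50% reduction in net protein increase versus control.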

HOP-62 = assay: Growth inhibition of human HOP62 cells incubated for 48 hrs by sulforhodamine B assay; type: functional; conditions: HOP-62, 48 h; outline: as §1
ACHN = assay: Growth inhibition of human ACHN cells incubated for 48 hrs by sulforhodamine B assay; type: functional; outline: as §1
DU-145 = assay: Growth inhibition of human DU145 cells incubated for 48 hrs by sulforhodamine B assay; type: functional; conditions: DU-145, 48 h; outline: as §1
K562 = assay: Growth inhibition of human K562 cells incubated for 48 hrs by sulforhodamine B assay; type: functional; conditions: K562, 48 h; outline: as §1
EKVX = assay: Growth inhibition of human EKVX cells incubated for 48 hrs by sulforhodamine B assay; type: functional; outline: as §1
M14 = assay: Growth inhibition of human M14 cells incubated for 48 hrs by sulforhodamine B assay; type: functional; conditions: M14, 48 h; outline: as §1
COLO 205 = assay: Growth inhibition of human COLO205 cells incubated for 48 hrs by sulforhodamine B assay; type: functional; conditions: COLO 205, 48 h; outline: as §1
OVCAR-4 = assay: Growth inhibition of human OVCAR4 cells incubated for 48 hrs by sulforhodamine B assay; type: functional; conditions: OVCAR-4, 48 h; outline: as §1
786-0 = assay: Growth inhibition of human 786-0 cells incubated for 48 hrs by sulforhodamine B assay; type: functional; conditions: 786-0, 48 h; outline: as §1
OVCAR-3 = assay: Growth inhibition of human OVCAR3 cells incubated for 48 hrs by sulforhodamine B assay; type: functional; conditions: OVCAR-3, 48 h; outline: as §1
SNB-75 = assay: Growth inhibition of human SNB75 cells incubated for 48 hrs by sulforhodamine B assay; type: functional; conditions: SNB-75, 48 h; outline: as §2
Hs-578T = assay: Growth inhibition of human Hs 578T cells incubated for 48 hrs by sulforhodamine B assay; type: functional; outline: as §1
MDA-MB-435 = assay: Growth inhibition of human MDA-MB-435 cells incubated for 48 hrs by sulforhodamine B assay; type: functional; conditions: MDA-MB-435, 48 h; outline: as §1
BT-549 = assay: Growth inhibition of human BT549 cells incubated for 48 hrs by sulforhodamine B assay; type: functional; conditions: BT-549, 48 h; outline: as §1
IGROV-1 = assay: Growth inhibition of human IGROV1 cells incubated for 48 hrs by sulforhodamine B assay; type: functional; conditions: IGROV-1, 48 h; outline: as §1
T47D = assay: Growth inhibition of human T47D cells incubated for 48 hrs by sulforhodamine B assay; type: functional; outline: as §2
SR = assay: Growth inhibition of human SR cells incubated for 48 hrs by sulforhodamine B assay; type: functional; outline: as §2
MDA-MB-231 = assay: Growth inhibition of human MDA-MB-231/ATCC cells incubated for 48 hrs by sulforhodamine B assay; type: functional; conditions: MDA-MB-231, 48 h; outline: as §1
[2] = Induction of apoptosis in AML01 cells isolated from acute myelogenous leukemia patient after 24 hrs by annexin V/7-AAD/propidium iodide staining-based flow cytometric method; type: functional, cell-based; conditions: Homo sapiens, AML01, 24 h
Outline: (§3)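 Primary AML specimens from consenting patients were Ficoll-separated and some were cryopreserved. Cells were held 1 h in serum-free IMDM with 20% BIT 9500, LDL and beta-mercaptoethanol before drug. Drugs were diluted from DMSO stock into PBS, final DMSO ≤0.5%. Dosing was 0.5–10 μM for 24 h. Annexin V/7-AAD flow cytometry scored double-negative (non-apoptotic) cells, normalized to vehicle, in triplicate, and EC50 came from dose-response curves.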

[3] = Induction of apoptosis in AML02 cells isolated from acute myelogenous leukemia patient after 24 hrs by annexin V/7-AAD/propidium iodide staining-based flow cytometric method; type: functional, cell-based; conditions: Homo sapiens; outline: as §3
[4] = Potency index, ratio of melampomagnolide-B EC50 to compound EC50 for human M9-ENL1 cells; type: functional
Outline: (§4)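 M9-ENL1 AML cells, derived by MLL-ENL transduction of human blood cells, were plated at 10^6 cells/mL in alpha-MEM with 5% human plasma, 20% FBS, SCF, IL-3, IL-7 and FLT3 ligand. Exposure was 24 h. Non-apoptotic (Annexin V/7-AAD double-negative) fraction was normalized to vehicle, in triplicate, to give EC50. PTL and MMB were run as reference controls.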

Rattus norvegicus [5] = organism: Rattus norvegicus; assay: Induction of cell detachment in rat 9LSF cells at 20 uM after 48 hrs by microscopic analysis; type: functional, cell-based
Outline: (§5)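 Rat 9L-SF gliosarcoma cells were grown in DMEM/F12 with 10% iron-supplemented calf serum at 37 °C under 5% CO2. Treatment was applied to 50% confluent monolayers. Cell detachment and necrosis were scored visually by microscopy.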

[6] = Induction of apoptosis in AML03 cells isolated from acute myelogenous leukemia patient after 24 hrs by annexin V/7-AAD/propidium iodide staining-based flow cytometric method; type: functional, cell-based; conditions: Homo sapiens; outline: as §3
[7] = Potency index, ratio of PTL EC50 to compound EC50 for human M9-ENL1 cells; type: functional; outline: as §4
[8] = Induction of apoptosis in AML04 cells isolated from acute myelogenous leukemia patient after 24 hrs by annexin V/7-AAD/propidium iodide staining-based flow cytometric method; type: functional, cell-based; conditions: Homo sapiens; outline: as §3
Rattus norvegicus [9] = organism: Rattus norvegicus; assay: Induction of necrosis in rat 9LSF cells at 20 uM after 48 hrs by microscopic analysis; type: functional, cell-based; outline: as §5
Rattus norvegicus [10] = organism: Rattus norvegicus; assay: Inhibition of colony formation of rat 9LSF cells at 5 to 20 uM after 48 hrs by colony formation assay; type: functional
Outline: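 9L-SF cells were seeded in 60 mm dishes to reach 50% confluence (6.65×10^4 cells/cm²) after 24 h. They were treated 48 h with drug serially diluted from DMSO stock (max 0.05% DMSO), then rinsed, trypsinized, counted and seeded in triplicate flasks for colonies. Lethally irradiated (25 Gy) feeders kept density at 2,000 cells/cm². Survival was normalized to control plating efficiency, with three experiments.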

CN(C)CC1C(=O)O[C@@H]2[C@H]3O[C@]3(C)CC/C=C(/COC(=O)c3cc4ccccc4[nH]3)CC[C@@H]12.O=C(O)/C=C/C(=O)O (stereo partly specified)
GI50 (MDA-MB-468): 1.12 µM
GI50 (CAKI-1): 1.11 µM
GI50 (SK-MEL-5): 1.85 µM
solubility [1]: Soluble
GI50 (SK-MEL-2): 2.1 µM
GI50 (PC-3): 2.37 µM
GI50 (TK-10): 2.12 µM
GI50 (HOP-62): 2.2 µM
GI50 (ACHN): 0.67 µM
GI50 (DU-145): 1.49 µM
GI50 (K562): 0.63 µM
GI50 (EKVX): 3.36 µM
GI50 (M14): 1.57 µM
GI50 (COLO 205): 1.98 µM
GI50 (OVCAR-4): 1.36 µM
GI50 (786-0): 1.71 µM
GI50 (OVCAR-3): 0.35 µM
GI50 (SNB-75): 3.21 µM
GI50 (Hs-578T): 3.03 µM
GI50 (MDA-MB-435): 1.28 µM
GI50 (BT-549): 1.57 µM
GI50 (IGROV-1): 2.07 µM
GI50 (T47D): 2.11 µM
GI50 (SR): 1.59 µM
GI50 (MDA-MB-231): 1.74 µM

C=C1C(=O)O[C@@H]2[C@H]3O[C@]3(C)CC/C=C(/COC(=O)/C=C/c3c[nH]c4ccccc34)CC[C@@H]12
GI50 (MDA-MB-468): 0.19 µM
EC50 [2]: 1.3 µM
EC50 [3]: 0.91 µM
GI50 (SK-MEL-5): 0.2 µM
Ratio IC50 [4]: >20
Activity (Rattus norvegicus [5]): Active
GI50 (SK-MEL-2): 0.2 µM
EC50 [6]: 0.32 µM
GI50 (PC-3): 0.32 µM
GI50 (TK-10): 0.27 µM
GI50 (HOP-62): 0.82 µM
GI50 (ACHN): 0.2 µM
GI50 (DU-145): 0.39 µM
GI50 (K562): 0.27 µM
GI50 (EKVX): 0.23 µM
GI50 (M14): 0.22 µM
GI50 (COLO 205): 0.22 µM
GI50 (OVCAR-4): 0.2 µM
Ratio IC50 [7]: 9
GI50 (786-0): 0.22 µM
GI50 (OVCAR-3): 0.17 µM
GI50 (SNB-75): 0.17 µM
EC50 [8]: 1 µM
GI50 (Hs-578T): 0.35 µM
Activity (Rattus norvegicus [9]): Active
GI50 (MDA-MB-435): 0.22 µM
GI50 (BT-549): 0.17 µM
GI50 (IGROV-1): 0.22 µM
GI50 (T47D): 0.2 µM
GI50 (SR): 0.27 µM
GI50 (MDA-MB-231): 0.17 µM

C=C1C(=O)O[C@@H]2[C@H]3O[C@]3(C)CC/C=C(/COC(=O)c3cc4ccccc4[nH]3)CC[C@@H]12
GI50 (MDA-MB-468): 0.3 µM
EC50 [2]: 3.5 µM
GI50 (CAKI-1): 1.08 µM
EC50 [3]: 2.7 µM
GI50 (SK-MEL-5): 1.26 µM
Ratio IC50 [4]: 2 - 20
Activity (Rattus norvegicus [5]): Active
GI50 (SK-MEL-2): 1.92 µM
EC50 [6]: 2.9 µM
GI50 (PC-3): 1.42 µM
GI50 (TK-10): 1.39 µM
GI50 (ACHN): 0.34 µM
GI50 (DU-145): 1.21 µM
GI50 (K562): 0.32 µM
GI50 (M14): 0.81 µM
GI50 (786-0): 0.37 µM
GI50 (SNB-75): 1.01 µM
inhibition (Rattus norvegicus [10]): Active
EC50 [8]: 2.2 µM
Activity (Rattus norvegicus [9]): Active
GI50 (MDA-MB-435): 0.76 µM
GI50 (BT-549): < 0.01 µM
GI50 (T47D): < 0.01 µM
GI50 (SR): 1.08 µM
GI50 (MDA-MB-231): 1.14 µM
